Reference: paper PMC6896334 (Cell reports, 2019)
Where “and” joins values, the source holds several entries; their conditions need not be identical. Equal entries are not always repeated.

Columns and labels:
HCT116 cells [1] = test: HCT116 cell cycle analysis; type: cell-based, human; conditions: HCT116, 40 μM, 4-24 hours
In short: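 Cells exposed to test compound or DMSO, then trypsinised, PBS-washed and fixed in 70% ethanol at −20°C. After centrifugation and PBS wash, cells were stained in PI/RNase buffer for 15 min at room temperature. DNA content was analysed by flow cytometry.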

Water solubility = type: physicochemical
Id1 (59–104) = target: T1, Id1 (59–104) (Mus musculus, UniProt P20067); test: UV crosslinking of AGX51-XL2 to purified Id1 and mass spectrometry; type: binding; conditions: 10-fold excess of AGX51
T1 sequence (P20067 59-104): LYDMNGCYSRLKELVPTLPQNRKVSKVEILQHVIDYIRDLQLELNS
In short: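 Purified Id1 (aa 59–104, 1 µg) was mixed in the dark with 19.7 ng of a benzophenone photoreactive test-compound analog in DMSO and UV-irradiated for 20 min, with a no-UV control. Samples were run in the dark on a 15% denaturing gel and silver stained. Bands were excised for mass spectrometry.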

Id1 crystals = target: T2, Id1 crystals (Mus musculus, UniProt P20067); test: Exposure of Id1 crystals to compound; conditions: DMSO alone had no such effect
T2 sequence (P20067 51-104): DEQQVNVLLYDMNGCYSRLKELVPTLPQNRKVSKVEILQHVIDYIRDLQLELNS
In short: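 Mouse Id1 (residues 51–104) crystals grown by hanging-drop vapour diffusion at 4°C. Protein at 2.8 mg/mL (20 mM Tris pH 8.0, 0.25 M NaCl, 5 mM DTT) was mixed 1:1 with reservoir of 0.1 M sodium citrate pH 6.5, 0.2 M magnesium acetate and 10% PEG8000.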

ID1 [2] = target: T3, ID1 (Homo sapiens, UniProt P41134); test: Western blot for ID1 in HUVECs; type: cell-based; conditions: 0–40 μM, 24 h
T3 sequence (P41134 1-155): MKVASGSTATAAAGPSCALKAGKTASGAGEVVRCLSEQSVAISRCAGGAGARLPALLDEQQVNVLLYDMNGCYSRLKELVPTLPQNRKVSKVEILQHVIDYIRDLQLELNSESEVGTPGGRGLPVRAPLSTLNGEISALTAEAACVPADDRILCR
In short: (§1)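 HUVECs treated with 0–40 µM test compound for 24 h. Whole-cell lysates were immunoblotted for the target protein. Infrared band intensities were blank-subtracted and normalised to tubulin.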

[3] = Pharmacokinetics in serum after i.p. injection; type: in vivo, mouse; conditions: for mean maximum serum concentration: mice
In short: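 Eight-week-old male BALB/c mice received a single i.p. dose of 30, 50 or 100 mg/kg in 70% DMSO, with another group given 100 mg/kg in 100% DMSO (n = 3 per group). Blood was drawn at 30 min, 1, 3, 6 and 24 h. […] was quantified by a validated LC-MS protocol.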

ID1 mRNA = test: qRT-PCR for ID1 in HCT116 cells; type: cell-based, human; conditions: HCT116, 40 μM, 24 hours
In short: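 ID1 transcript measured by qRT-PCR after treatment, using validated QuantiTect primer sets with GAPDH as reference. Fold change was calculated by the delta-delta CT method.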

HUVECs [4] = test: HUVEC cell branching assay on matrigel; type: cell-based, human; conditions: 0–40 μM, 18–20 h on matrigel, vs vehicle, p < 0.05
In short: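 HUVECs (80,000 per well) in EGM-2 containing the test compound at the indicated concentration were plated on Matrigel pre-solidified for 30 min at 37°C. After 18–20 h, media was removed and wells were fixed in 10% buffered formalin for 15 min. Tubes were imaged by inverted microscope at 10x. Nodes, junctions, meshes and total branching length were scored by Angiogenesis Analyzer, n = 4 per concentration, Wilcoxon test.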

HCT116 cells [5] = test: HCT116 cell viability; type: cell-based, human
In short: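 MTT viability: cells seeded at 5000/well and left overnight, then exposed to the test compound for 24 h. MTT (5 mg/mL) was added for 4 h, medium removed and formazan dissolved in DMSO. Absorbance was read at 570 nm.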

[6] = Concentration of AGX51 in the eyes after i.p. dosing; type: in vivo, mouse
In short: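 Test compound given i.p. at 30 mg/kg. Eyes were dissected at time points over 24 h, extracted, and compound content per eye measured by mass spectrometry.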

E47-ID1 cellular complex = target: T4, E47-ID1 cellular complex (Homo sapiens, UniProt P41134); test: Immunoprecipitation of endogenous ID1 and E47 in HCT116 cells; type: cell-based; conditions: HCT116, 60 μM, 1 h
T4 sequence (P41134 1-155): T3 sequence (P41134 1-155)
In short: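 HCT116 cells were exposed for 1 h and lysed in NP40 or RIPA buffer with phosphatase/protease inhibitors, then cleared 15 min at 15,000 rpm, 4°C. Lysates were immunoprecipitated overnight at 4°C with anti-ID1 or anti-E2A plus protein G/A beads, washed four times and eluted in SDS sample buffer. SDS-PAGE/PVDF blots (5% milk in TBS-0.1% Tween20) were probed for ID1 (1:500) or E2A (1:1000), alongside whole-cell lysate blots.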

Cyclin D1 [7] = test: Western blot for Cyclin D1 in HUVECs; type: cell-based, human; conditions: 0–40 μM, 24 h
In short: as §1

Cyclin D1 [8] = test: Western blot for Cyclin D1 in HCT116 cells; type: cell-based, human; conditions: HCT116, 40 μM, 0-48 hours
Id1 [9] = target: T5, Id1 (Mus musculus, UniProt P20067); test: Circular dichroism; type: binding; conditions: AGX51 0–50 μM; AGXA 0–110 μM in DMSO
T5 sequence (P20067 1-148 isoform P20067-2): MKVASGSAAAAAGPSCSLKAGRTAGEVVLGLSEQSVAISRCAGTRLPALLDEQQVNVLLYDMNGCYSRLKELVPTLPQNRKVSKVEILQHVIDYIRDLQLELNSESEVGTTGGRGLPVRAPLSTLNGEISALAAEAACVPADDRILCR

E protein binding = test: EMSA on whole cell lysates from HCT116 cells; type: cell-based, human; conditions: HCT116, 40 μM, 24 h
HUVECs [10] = test: HUVEC scratch assay; type: cell-based, human; conditions: 0–40 μM, 24 h
In short: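 HUVECs grown on 0.1% fibronectin-coated wells to confluence over 24 h. They were then serum-starved for 4 h in endothelial basal medium and scratched with a pipette tip to create a cell-free zone before exposure to the test compound.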

Id3 = target: T6, Id3 (Mus musculus, UniProt P41133); test: Circular dichroism; type: binding
T6 sequence (P41133 1-119): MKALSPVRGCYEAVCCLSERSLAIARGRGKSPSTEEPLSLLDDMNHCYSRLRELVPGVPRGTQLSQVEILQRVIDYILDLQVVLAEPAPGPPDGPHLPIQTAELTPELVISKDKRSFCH

Q: Which results are given for `CCC(=O)N(CCC(c1ccc2c(c1)OCO2)c1ccccc1OC)Cc1ccccc1` (stereo not shown) [AGX51, N-(3-(benzo[d][1,3]dioxol-5-yl)-3-(2-methoxyphenyl)propyl)-N-benzylpropionamide]?
A: cell cycle effect (HCT116 cells [1]): G0/G1 growth arrest; water solubility (Water solubility): water insoluble; AGX51-XL2 binding to Id1 in the presence of competitor (Id1 (59–104)): significant decrease in AGX51-XL2 binding to Id1; effect on Id1 crystals (Id1 crystals): the crystals melted; concentration at which a significant decrease in ID1 protein levels was observed (ID1 [2]): 10 µM; half-life ([3]; male, BALB/c, mouse, serum, ip): ~3 h; mean maximum serum concentration ([3]; i.p. 30 mg/kg in 70% DMSO, 30 mg/kg): 1.1 μg/mL and 2.7 μM; mean maximum serum concentration ([3]; i.p. 50 mg/kg in 70% DMSO, 50 mg/kg): 1.6 μg/mL and 4 μM; mean maximum serum concentration ([3]; i.p. 100 mg/kg in 70% DMSO, compared with lower doses): not increased further; ID1 mRNA levels (ID1 mRNA): increase in ID1 mRNA levels; vascular branching (nodes, junctions, meshes, total branching length) (HUVECs [4]): significantly impaired in a dose-dependent manner; cell viability (MTT) (HCT116 cells [5]; HCT116, 40 μM, 24 hours): reduced cell viability; IC50 (HCT116 cells [5]; Homo sapiens, HCT-116, 24 h): 22.3 µM; half-life ([6]; male, BALB/c, mouse, eye, ip, 30 mg/kg): 3.7 h; maximum concentration in the eye ([6]; mice, i.p. 30 mg/kg, after 30 min): ~ 4 ng/eye; levels of co-precipitated E47 / ID1 (E47-ID1 cellular complex): markedly reduced the levels of the co-precipitated proteins; Cyclin D1 levels (Cyclin D1 [7]): reduction in Cyclin D1 levels; Cyclin D1 levels (Cyclin D1 [8]): reduction in Cyclin D1 levels; effect on Id1 secondary structure (CD spectra) (Id1 [9]): significant alteration in the 2° structure of Id1; E protein binding in cell lysates (E protein binding): small increase in E protein binding; HUVEC migration after scratch (HUVECs [10]): significantly impaired HUVEC migration; effect on Id3 secondary structure (CD) (Id3): small but reproducible effect
